GSIS activator: GLuc luminescence reporter in INS-1E cells, primary screen for activators of glucose-dependent secretion of insulin; activation, % at 16.6 µM; hit rate 0.61% among 370,000; AID 743287; INS-1E GLuc reporter insulin secretion, 2-3 h;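 active means lowest replicate activation of at least 40%, so every replicate reaches that level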
HIV Env fusion: HIV envelope-mediated fusion inhibition; HeLa-JRFL Env/CEM21 cell fusion, luciferase; hit rate 1.1% among 360,000; inhibition, % at 12.3 µM;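 active means mean replicate inhibition score of at least 50 and every replicate individually at or above 50; inconclusive means only one of the two criteria met; inactive means mean below 50 and not all replicates reaching 50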
miR122 inh: miR-122 inhibition in Huh7 cells | AID 602342 | Huh7 miR-122 Renilla luciferase sensor, 48 h; neutral wells = 0, positive control = 100 | hit rate 0.3% among 340,000 | activation (reporter increase), % at 12.5 µM;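 active means mean replicate activation score at least 90 and every replicate individually at or above 90; inconclusive means only one of the two criteria met; inactive means neither criterion met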;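 further: higher luciferase means less miR-122 activity so hits act as miR-122 inhibitors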
Cneo AK release: Cryptococcus neoformans lysis via adenylate kinase release. C. neoformans lysis, adenylate kinase release luminescence, 4 h; normalised: neutral wells 0, clomiphene wells 100. lysis activity, % at 15 µM. hit rate 0.2% among 360,000;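 active means mean lysis activity across replicates of at least 80%, whatever share of replicates individually reach that level; inactive means mean lysis activity below 80%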
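Assay system: log-phase C. neoformans yeast / Quantity: yeast cell density of 5 × 10^6 cells/mL / Medium: fresh YPD growth medium / Compound: single dose / Timing: static 4 h at 37 °C with compound, 1 h detection / Measured by: adenylate kinase release luminescence / Read-out: lysis from increased AK signal / Benchmarks: Clomiphene as positive lysis control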
Ecoli rRNA inh: inhibitors of bacterial rRNA selective over humanized ribosomes. AID 720706. GFP signal change (wild-type ribosome), % (no concentration beside the values). hit rate 1.6% among 350,000. E. coli WT GFP vs humanized-ribosome RFP mutants, fluorescence, 24 h; active compounds read low; DMSO median 0, no signal -100;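 active means significant combined selectivity score with lowered wild-type GFP, culture density cut under 30%, mutant RFP and density less affected; inactive means any of these conditions unmet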
CFTR F508del cor: CFTR F508del correction in bronchial cells; CFBE cells, YFP halide quenching; stimulated with forskolin plus potentiator P3; % fluorescence drop versus neutral controls; activity (quench increase), % at 7.58 µM; hit rate 0.36% among 350,000;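 active means mean added fluorescence quench of at least 8% versus neutral control, with both replicates also reaching 8%; inconclusive means only one of the mean or replicate conditions met; inactive means mean below 8% and not both replicates reaching 8%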;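 further: cells transiently co-express mutant CFTR-F508del with the halide-sensitive YFP; corrector assay measuring rescue of mutant channel to the surface after 24 h compound exposure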
Numbers stand for hits; n = inactive; u = inconclusive; x = no result shown; [ ] = another dose, or the depositor's remark. In the library only some 3.1% were active in any assay of this set; here they are far more common.

SMILES	GSIS activator	HIV Env fusion	miR122 inh	Cneo AK release	Ecoli rRNA inh	CFTR F508del cor
Cn1cc(C(=O)NCC(=O)Nc2ccccc2Br)cn1	41	x	n	n	n	n
CS(=O)(=O)N1CCc2cc(C(=O)N3CCN(c4ccc(F)cc4)CC3)ccc21	n	n	n	n	n	n
Cn1nc(CC(=O)NC2CCCCCCCCCCC2)c2ccccc2c1=O	x	n	n	n	x	x
O=C(COc1ccc(Cl)cc1Cl)NCCCN1CCOCC1	n	n	x	n	n	x
COc1ccc(CCNC(=O)C(C)Sc2ccccc2)cc1OC (centres undefined)	x	x	n	n	x	x
COc1ccc(CN(CC(O)COCc2ccccc2)S(=O)(=O)c2ccccc2Br)cc1OC (centres undefined)	n	n	x	n	-21	n
CO[C@H]1CN(C)C(=O)c2cc(NS(=O)(=O)Cc3ccccc3)ccc2OC[C@@H](C)NC[C@H]1C	n	n	x	n	n	n
Cc1ccc(-c2ccc3c(c2)O[C@@H](CN(C)Cc2ccncc2)[C@H](C)CN([C@H](C)CO)S3(=O)=O)cc1	n	90[16.7 µM]	n	n	n	n
Cc1ccc2oc(-c3cccc(NC(=O)c4ccccn4)c3)nc2c1	n	n	n	n	n	n
Cc1cc(OCc2cc(C(=O)N3CCN(CC4CC4)CC3)no2)cc(C)c1Cl	n	n	n	n	n	n
Cc1noc(C)c1NC(=O)Nc1ccc2c(c1)C(=O)N([C@@H](C)CO)C[C@@H](C)[C@H](CN(C)Cc1ccncc1)OCCCC[C@H](C)O2	n	n	n	n	n	n
COc1cccc(NC(=O)C[C@H]2CC[C@@H]3[C@@H](COc4ccc(NC(C)=O)cc4C(=O)N3C)O2)c1	n	n	n	n	n	n
CC(CNC(=S)Nc1cc(F)cc(F)c1)CSc1ccc(Cl)cc1 (centres undefined)	n	78.2	n	n	n	n
COc1ccc(/C=C/C(=O)c2ccc([N+](=O)[O-])o2)cc1OC	n	n	x	x	n	n
COc1cc2c(cc1OC)C1=C(C#N)CC/C(=N\S(=O)(=O)c3cccc(Cl)c3)N1CC2	x	n	n	n	x	x
CCOC(=O)C1CCCN(C(=O)C2c3ccccc3Oc3ccccc32)C1 (centres undefined)	x	n	n	n	x	x
CCCNC(=O)N[C@@H]1CC[C@H](CCn2cc(-c3cccc(F)c3)nn2)O[C@H]1CO	n	n	x	n	n	n
C[C@@H]1CN([C@H](C)CO)C(=O)c2cc(-c3ccc(F)cc3)cnc2O[C@@H]1CN(C)C(=O)c1ccc(F)cc1	n	n	n	n	n	n
COc1cc(C)ccc1S(=O)(=O)N1CCN(C23CC4CC(CC(C4)C2)C3)CC1	n	x	n	n	-32	n
Cc1ccccc1CSCC(=O)Nc1ccccc1F	n	n	n	n	-25	n
O=C(C[C@@H]1C[C@H]2c3cc(NC(=O)Nc4ccccc4F)ccc3O[C@H]2[C@H](CO)O1)NCc1cc(F)ccc1F	n	n	n	n	n	n
N#CCCCCn1ccc(NC(=O)c2ccc(Cl)cc2O)n1	n	n	x	x	-30	n
COc1cccc(NC(=S)N(Cc2ccc(Cl)cc2)Cc2ccc(C(=O)O)cc2)c1	n	n	n	x	-32	n
CCc1ccc(/C=C2\SC(=S)N(CCCC(=O)Nc3nccs3)C2=O)cc1	121.5	n	n	n	x	x
COc1cc(OC)cc(C(=O)NNC(=O)CCc2ccccc2)c1	x	n	n	x	n	n
SMILES	GSIS activator	HIV Env fusion	miR122 inh	Cneo AK release	Ecoli rRNA inh	CFTR F508del cor
O=C(O)[C@H](Cc1ccccc1)NC(=O)C(c1ccccc1)(c1ccccc1)c1ccccc1	n	n	x	n	-23	n
CN1[C@@H]2c3ccc(-c4ccc(F)cc4)c(=O)n3C[C@H]1[C@H](CO)[C@H]2C(=O)NC1CCCCC1	n	x	n	n	n	n
N#C[C@@H]1[C@H](c2ccccc2-c2ccccc2F)[C@H](CO)N1C(=O)Cc1ccccc1	n	x	x	x	n	n
CCOC(=O)c1sc(/S(C)=N\S(=O)(=O)c2cccc(Cl)c2)c2c1CCC=C2 (centres undefined)	n	n	x	x	-19.1	n
CCOC(=O)C1CCCCN1Cc1ccc(-c2ccccc2)cc1 (centres undefined)	n	n	n	n	-29.4	n
O=c1cc(O)c(-c2ccc(Cl)c(Cl)c2)c(Cl)[nH]1	n	n	n	n	-27	n
Cc1cc(CNC(=O)COc2ccccc2)c2ccccc2n1	n	n	x	x	n	n
CN(CC(=O)Nc1ccccc1Cl)C(=O)c1cccc(S(=O)(=O)N2CCN(c3ccccc3)CC2)c1	n	x	n	n	n	n
CCCCCn1c(SCC(=O)OC)nc2c1c(=O)[nH]c(=O)n2C	68.5	n	x	n	n	n
CC(=O)C1=C(C)N(Cc2ccc(Br)cc2)C(=S)NC1c1cccc(Cl)c1 (centres undefined)	n	70	x	x	n	n
CCOc1ccc(/C=C2\SC(=S)N(CCCC(=O)NCCCN3CCOCC3)C2=O)cc1	n	u	n	n	-20.7	n
C=CCn1c(SCC(=O)NC23CC4CC(CC(C4)C2)C3)nc2cc(C(=O)O)ccc2c1=O	n	n	n	x	-23	n
CC1(C)C(=O)OC(c2cccn2-c2ccc([N+](=O)[O-])cc2)C(C)(C)C1=O (centres undefined)	n	n	x	x	x	x
Cc1ccc(S(=O)(=O)N2CCC(C)CC2)c([N+](=O)[O-])c1	n	n	n	n	-25	n
COc1ccccc1-c1ccc([C@H]2[C@@H](C#N)N(C(=O)C3CC3)[C@H]2CO)cc1	n	n	x	n	n	n
O=C1NC(=Nc2ccc(O)cc2)S/C1=C/c1ccco1	n	n	n	n	n	11
COc1ccc(N2CCN(c3ccc(NC(=O)C4CCCCC4)cc3C#N)CC2)cc1	51	x	n	n	x	x
CCCCc1c(-c2ccc(OC)cc2)ncn1CCc1ccccc1OC	n	n	x	x	n	n
O=C(CN1CCN(Cc2ccc(Cl)cc2)C1=O)NCCCN1CCOCC1	x	n	n	n	n	n
O=C(CC1SC(=O)N(Cc2ccccc2)C1=O)Nc1nccs1 (centres undefined)	n	n	n	n	n	n
C[C@@H]1CCCCO[C@H](CN(C)Cc2ccncc2)[C@H](C)CN([C@@H](C)CO)C(=O)c2cc(NC(=O)Nc3cccc4ccccc34)ccc2O1	n	n	n	n	n	n
COC(=O)c1ccc2c(=O)n(CC3CCCO3)c(SCC(=O)Nc3ccccc3OC)nc2c1 (centres undefined)	x	n	190	n	x	x
COc1ccc(N2C(=O)N3[C@H](c4ccc(Cl)cc4)[C@@H]4C(=O)N(C5CCCCC5)C(=O)[C@@H]4[C@]3(Cc3ccc(Cl)cc3)C2=O)cc1	n	88	n	n	n	n

Compound activity (PubChem)
